# Test results reported in ChEMBL document CHEMBL4043093, “2-Oxo-3, 4-dihydropyrimido[4, 5-d]pyrimidinyl derivatives as new irreversible pan fibroblast growth factor receptor (FGFR) inhibitors” (Eur J Med Chem, 2017).
# Tests used:
# [1] = molecular target: Rho-associated protein kinase 2 (Homo sapiens) (UniProt O75116); assay: Inhibition of wild-type human partial length ROCK2 (M1 to T431 residues) expressed in HEK293 cells assessed as residual activity at 1000 nM after 30 mins by Kinomescan method relative to control; format: cell-based
# [2] = molecular target: Aurora kinase B (Homo sapiens) (UniProt Q96GD4); assay: Inhibition of wild-type human partial length AURKB (D25 to A303 residues) expressed in HEK293 cells assessed as residual activity at 1000 nM after 30 mins by Kinomescan method relative to control; format: cell-based
# [3] = molecular target: Calcium/calmodulin-dependent protein kinase type II subunit gamma (Homo sapiens) (UniProt Q13555); assay: Inhibition of wild-type human partial length CAMK2G (R9 to A303 residues) expressed in Escherichia coli BL21 assessed as residual activity at 1000 nM after 30 mins by Kinomescan method relative to control
# [4] = molecular target: Serine/threonine-protein kinase PRP4 homolog (Homo sapiens) (UniProt Q13523); assay: Inhibition of wild-type human partial length PRP4 (D657 to I1007 residues) expressed in Escherichia coli BL21 assessed as residual activity at 1000 nM after 30 mins by Kinomescan method relative to control
# [5] = molecular target: PDGFRA (platelet-derived growth factor receptor alpha) (Homo sapiens, UniProt P16234); assay: Inhibition of wild-type human partial length PDGFRA (V575 to D1002 residues) expressed in HEK293 cells assessed as residual activity at 1000 nM after 30 mins by Kinomescan method relative to control; format: cell-based; settings: read-out: Activity
# [6] = molecular target: MAP kinase-interacting serine/threonine-protein kinase 1 (Homo sapiens) (UniProt Q9BUB5); assay: Inhibition of wild-type human full length MKNK1 (M1 to L424 residues) expressed in HEK293 cells assessed as residual activity at 1000 nM after 30 mins by Kinomescan method relative to control; format: cell-based
# Outline: (§1)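 Single-concentration screen at 1 µM across a 456-kinase KINOMEscan panel. The read-out is Percent Control for each kinase.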
# [7] = molecular target: Dual specificity mitogen-activated protein kinase kinase 6 (Homo sapiens) (UniProt P52564); assay: Inhibition of wild-type human partial length MEK6 (K36 to D334 residues) expressed in Escherichia coli BL21 assessed as residual activity at 1000 nM after 30 mins by Kinomescan method relative to control
# [8] = molecular target: Dual specificity mitogen-activated protein kinase kinase 5 (Homo sapiens) (UniProt Q13163); assay: Inhibition of wild-type human partial length MEK5 (L98 to P448 residues) expressed in HEK293 cells assessed as residual activity at 1000 nM after 30 mins by Kinomescan method relative to control; format: cell-based
# [9] = molecular target: Insulin receptor (Homo sapiens) (UniProt P06213); assay: Inhibition of wild-type human partial length INSR (P997 to E1318 residues) expressed in HEK293 cells assessed as residual activity at 1000 nM after 30 mins by Kinomescan method relative to control; format: cell-based
# [10] = molecular target: PDGFRB (platelet-derived growth factor receptor beta) (Homo sapiens, UniProt P09619); assay: Inhibition of wild-type human partial length PDGFRB (V582 to Y1009 residues) expressed in Escherichia coli BL21 assessed as residual activity at 1000 nM after 30 mins by Kinomescan method relative to control; settings: read-out: Activity
# [11] = test system: Leucine-rich repeat serine/threonine-protein kinase 2 (Homo sapiens), Q5S007 [G2019S]; assay: Inhibition of human partial length LRRK2 G2019S mutant (H970 to E2527 residues) expressed in HEK293 cells assessed as residual activity at 1000 nM after 30 mins by Kinomescan method relative to control; format: cell-based
# Outline: (§2)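 KINOMEscan binding panel of 456 kinases, with the test compound at a single concentration of 1 µM. Read-out is Percent Control.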
# [12] = molecular target: Mitogen-activated protein kinase 8 (Homo sapiens) (UniProt P45983); assay: Inhibition of wild-type human full length JNK1 (M1 to Q384 residues) expressed in HEK293 cells assessed as residual activity at 1000 nM after 30 mins by Kinomescan method relative to control; format: cell-based; outline: as §1
# [13] = molecular target: Fibroblast growth factor receptor 1 (Homo sapiens, UniProt P11362); assay: Inhibition of human recombinant His-tagged FGFR1 cytoplasmic domain (308 to 731 residues) expressed in baculovirus using Tyr-4 peptide after 1 hr by FRET-based Z'-Lyte assay
# [14] = molecular target: Mast/stem cell growth factor receptor Kit (Homo sapiens) (UniProt P10721); assay: Inhibition of wild-type human partial length KIT (I571 to D952 residues) expressed in Escherichia coli BL21 assessed as residual activity at 1000 nM after 30 mins by Kinomescan method relative to control
# [15] = molecular target: 1-phosphatidylinositol 3-phosphate 5-kinase (Homo sapiens) (UniProt Q9Y2I7); assay: Inhibition of wild-type human partial length PIKFYVE (F1512 to C2098 residues) expressed in HEK293 cells assessed as residual activity at 1000 nM after 30 mins by Kinomescan method relative to control; format: cell-based
# [16] = molecular target: Phosphorylase b kinase gamma catalytic chain, liver/testis isoform (Homo sapiens) (UniProt P15735); assay: Inhibition of wild-type human partial length PHKG2 (M1 to W300 residues) expressed in Escherichia coli BL21 assessed as residual activity at 1000 nM after 30 mins by Kinomescan method relative to control
# [17] = molecular target: Serine/threonine-protein kinase 17B (Homo sapiens) (UniProt O94768); assay: Inhibition of wild-type human full length DRAK2 (M1 to C372 residues) expressed in Escherichia coli BL21 assessed as residual activity at 1000 nM after 30 mins by Kinomescan method relative to control; outline: as §1
# [18] = molecular target: Ephrin type-A receptor 4 (Homo sapiens) (UniProt P54764); assay: Inhibition of wild-type human partial length EPHA4 (T601 to R897 residues) expressed in Escherichia coli BL21 assessed as residual activity at 1000 nM after 30 mins by Kinomescan method relative to control
# [19] = molecular target: Cyclin-dependent kinase 15 (Homo sapiens) (UniProt Q96Q40); assay: Inhibition of wild-type human full length PFTAIRE2 (M1 to W384 residues) expressed in Escherichia coli BL21 assessed as residual activity at 1000 nM after 30 mins by Kinomescan method relative to control; outline: as §1
# [20] = molecular target: Cyclin-dependent kinase 17 (Homo sapiens) (UniProt Q00537); assay: Inhibition of wild-type human full length PCTK2 (M1 to F523 residues) expressed in Escherichia coli BL21 assessed as residual activity at 1000 nM after 30 mins by Kinomescan method relative to control; outline: as §1
# [21] = molecular target: Ribosomal protein S6 kinase alpha-1 (Homo sapiens) (UniProt Q15418); assay: Inhibition of wild-type human partial length N-terminal RSK1 Kinase domain 1 (M1 to E388 residues) expressed in Escherichia coli BL21 assessed as residual activity at 1000 nM after 30 mins by Kinomescan method relative to control
# [22] = test system: Mast/stem cell growth factor receptor Kit (Homo sapiens), P10721 [V559D,V654A]; assay: Inhibition of human partial length KIT V559D/V654A double mutant (Y545 to D952 residues) expressed in Escherichia coli BL21 assessed as residual activity at 1000 nM after 30 mins by Kinomescan method relative to control; outline: as §2
# Sequence of Ribosomal protein S6 kinase alpha-1 (Homo sapiens) (Q15418 whole entry, the tested form may be a part): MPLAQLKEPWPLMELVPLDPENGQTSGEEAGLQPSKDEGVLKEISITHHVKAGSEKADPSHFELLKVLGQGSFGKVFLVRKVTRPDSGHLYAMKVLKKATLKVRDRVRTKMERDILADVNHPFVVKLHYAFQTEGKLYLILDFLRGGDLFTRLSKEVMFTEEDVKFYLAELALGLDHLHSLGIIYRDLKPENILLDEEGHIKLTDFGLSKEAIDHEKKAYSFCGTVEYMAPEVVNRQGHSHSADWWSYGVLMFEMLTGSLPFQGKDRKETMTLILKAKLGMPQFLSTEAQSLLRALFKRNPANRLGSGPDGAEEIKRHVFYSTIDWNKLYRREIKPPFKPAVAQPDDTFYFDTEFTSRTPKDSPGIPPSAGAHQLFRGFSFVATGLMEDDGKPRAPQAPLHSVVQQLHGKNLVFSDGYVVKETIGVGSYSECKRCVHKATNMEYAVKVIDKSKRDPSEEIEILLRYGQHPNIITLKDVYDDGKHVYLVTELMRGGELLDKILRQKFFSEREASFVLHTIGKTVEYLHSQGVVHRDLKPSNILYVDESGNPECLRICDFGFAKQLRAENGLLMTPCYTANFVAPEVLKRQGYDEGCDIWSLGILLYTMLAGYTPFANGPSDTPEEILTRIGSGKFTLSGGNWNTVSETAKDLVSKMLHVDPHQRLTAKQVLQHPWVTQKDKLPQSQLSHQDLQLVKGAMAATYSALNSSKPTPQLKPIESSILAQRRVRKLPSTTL
# Sequence of Rho-associated protein kinase 2 (Homo sapiens) (O75116 whole entry, looked up, the tested form may be a part): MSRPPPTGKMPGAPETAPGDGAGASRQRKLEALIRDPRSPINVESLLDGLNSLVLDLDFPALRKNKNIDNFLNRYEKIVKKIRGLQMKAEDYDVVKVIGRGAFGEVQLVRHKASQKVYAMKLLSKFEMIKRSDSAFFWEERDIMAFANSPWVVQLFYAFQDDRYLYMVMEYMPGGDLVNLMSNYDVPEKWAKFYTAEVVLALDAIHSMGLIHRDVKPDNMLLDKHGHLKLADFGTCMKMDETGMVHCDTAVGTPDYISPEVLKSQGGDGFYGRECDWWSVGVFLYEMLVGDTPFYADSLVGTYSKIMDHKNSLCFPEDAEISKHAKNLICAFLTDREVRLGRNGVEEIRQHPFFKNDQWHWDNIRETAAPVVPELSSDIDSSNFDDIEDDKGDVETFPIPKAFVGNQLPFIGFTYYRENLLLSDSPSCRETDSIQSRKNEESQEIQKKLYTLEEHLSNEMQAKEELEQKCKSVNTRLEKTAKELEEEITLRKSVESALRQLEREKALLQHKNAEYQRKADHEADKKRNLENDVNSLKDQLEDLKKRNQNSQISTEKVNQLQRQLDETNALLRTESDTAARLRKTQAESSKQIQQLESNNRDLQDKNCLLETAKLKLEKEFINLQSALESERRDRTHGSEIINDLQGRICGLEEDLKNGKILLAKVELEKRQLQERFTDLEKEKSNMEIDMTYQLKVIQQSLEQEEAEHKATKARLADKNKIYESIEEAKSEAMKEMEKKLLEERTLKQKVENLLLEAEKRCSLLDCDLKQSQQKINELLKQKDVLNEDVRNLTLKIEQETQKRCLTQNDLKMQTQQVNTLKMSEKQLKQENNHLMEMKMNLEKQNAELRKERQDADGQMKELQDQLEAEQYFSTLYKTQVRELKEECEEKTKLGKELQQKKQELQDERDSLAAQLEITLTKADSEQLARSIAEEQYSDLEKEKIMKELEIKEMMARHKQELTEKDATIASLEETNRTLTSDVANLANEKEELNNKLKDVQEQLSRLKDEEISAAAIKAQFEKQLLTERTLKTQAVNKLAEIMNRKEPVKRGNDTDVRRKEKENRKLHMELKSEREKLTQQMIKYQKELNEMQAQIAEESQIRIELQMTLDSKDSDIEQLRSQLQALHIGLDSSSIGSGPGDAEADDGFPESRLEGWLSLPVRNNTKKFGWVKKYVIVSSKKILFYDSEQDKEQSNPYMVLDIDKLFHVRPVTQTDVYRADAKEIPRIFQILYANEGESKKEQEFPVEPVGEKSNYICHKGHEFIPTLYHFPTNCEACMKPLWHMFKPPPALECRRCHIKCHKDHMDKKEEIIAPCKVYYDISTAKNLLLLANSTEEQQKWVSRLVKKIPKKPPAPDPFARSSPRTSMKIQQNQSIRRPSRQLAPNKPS
# Sequence of PDGFRA (platelet-derived growth factor receptor alpha) (P16234 whole entry, the tested form may be a part): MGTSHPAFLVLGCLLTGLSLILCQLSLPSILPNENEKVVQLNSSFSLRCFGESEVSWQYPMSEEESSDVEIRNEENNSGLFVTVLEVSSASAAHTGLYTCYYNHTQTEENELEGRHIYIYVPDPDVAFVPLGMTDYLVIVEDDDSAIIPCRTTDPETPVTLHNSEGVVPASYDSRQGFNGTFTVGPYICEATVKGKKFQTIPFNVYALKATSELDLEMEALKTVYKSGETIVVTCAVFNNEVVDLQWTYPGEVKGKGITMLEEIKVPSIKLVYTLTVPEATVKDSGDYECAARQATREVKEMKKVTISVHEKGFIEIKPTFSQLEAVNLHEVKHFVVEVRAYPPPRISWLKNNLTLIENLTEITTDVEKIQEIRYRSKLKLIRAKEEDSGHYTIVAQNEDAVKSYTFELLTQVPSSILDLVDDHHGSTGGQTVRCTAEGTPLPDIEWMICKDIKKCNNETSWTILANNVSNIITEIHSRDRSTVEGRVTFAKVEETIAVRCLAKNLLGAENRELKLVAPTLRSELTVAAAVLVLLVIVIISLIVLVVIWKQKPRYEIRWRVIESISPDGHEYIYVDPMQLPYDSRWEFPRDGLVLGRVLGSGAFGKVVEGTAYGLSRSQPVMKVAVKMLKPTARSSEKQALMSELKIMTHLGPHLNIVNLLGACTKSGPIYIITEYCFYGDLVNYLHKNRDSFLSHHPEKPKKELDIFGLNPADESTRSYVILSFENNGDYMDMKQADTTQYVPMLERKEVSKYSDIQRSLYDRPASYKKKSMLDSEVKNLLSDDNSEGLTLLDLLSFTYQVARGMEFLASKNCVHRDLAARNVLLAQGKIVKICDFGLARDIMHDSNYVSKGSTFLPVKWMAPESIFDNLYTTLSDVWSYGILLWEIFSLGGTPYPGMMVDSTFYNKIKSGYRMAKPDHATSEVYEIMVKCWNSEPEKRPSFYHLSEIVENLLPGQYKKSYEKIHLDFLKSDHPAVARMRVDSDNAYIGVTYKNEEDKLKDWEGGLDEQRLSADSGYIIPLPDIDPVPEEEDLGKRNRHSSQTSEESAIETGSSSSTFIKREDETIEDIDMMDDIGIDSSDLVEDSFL
# Sequence of Fibroblast growth factor receptor 1 (P11362 whole entry, the tested form may be a part): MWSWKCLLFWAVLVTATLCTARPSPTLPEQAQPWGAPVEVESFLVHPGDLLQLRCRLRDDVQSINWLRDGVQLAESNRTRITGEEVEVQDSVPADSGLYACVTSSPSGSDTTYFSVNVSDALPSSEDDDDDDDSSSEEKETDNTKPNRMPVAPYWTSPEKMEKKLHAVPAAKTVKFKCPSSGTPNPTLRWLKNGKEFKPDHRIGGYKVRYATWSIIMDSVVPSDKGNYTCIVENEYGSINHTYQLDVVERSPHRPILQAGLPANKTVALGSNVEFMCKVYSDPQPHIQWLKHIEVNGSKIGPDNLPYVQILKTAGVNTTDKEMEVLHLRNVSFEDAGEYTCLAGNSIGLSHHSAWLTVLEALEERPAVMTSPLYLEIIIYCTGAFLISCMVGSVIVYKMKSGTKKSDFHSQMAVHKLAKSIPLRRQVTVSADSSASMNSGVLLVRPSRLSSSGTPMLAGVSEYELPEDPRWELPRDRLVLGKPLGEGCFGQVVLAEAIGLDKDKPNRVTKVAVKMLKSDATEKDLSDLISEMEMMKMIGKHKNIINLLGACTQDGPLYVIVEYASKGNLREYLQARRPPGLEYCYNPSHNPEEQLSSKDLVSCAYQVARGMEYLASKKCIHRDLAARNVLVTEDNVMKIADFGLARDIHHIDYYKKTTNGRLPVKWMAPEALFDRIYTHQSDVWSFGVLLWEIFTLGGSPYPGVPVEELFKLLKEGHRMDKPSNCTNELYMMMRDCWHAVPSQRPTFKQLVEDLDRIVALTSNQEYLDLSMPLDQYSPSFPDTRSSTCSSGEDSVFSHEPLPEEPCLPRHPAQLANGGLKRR
# Sequence of Dual specificity mitogen-activated protein kinase kinase 6 (Homo sapiens) (P52564 whole entry, the tested form may be a part): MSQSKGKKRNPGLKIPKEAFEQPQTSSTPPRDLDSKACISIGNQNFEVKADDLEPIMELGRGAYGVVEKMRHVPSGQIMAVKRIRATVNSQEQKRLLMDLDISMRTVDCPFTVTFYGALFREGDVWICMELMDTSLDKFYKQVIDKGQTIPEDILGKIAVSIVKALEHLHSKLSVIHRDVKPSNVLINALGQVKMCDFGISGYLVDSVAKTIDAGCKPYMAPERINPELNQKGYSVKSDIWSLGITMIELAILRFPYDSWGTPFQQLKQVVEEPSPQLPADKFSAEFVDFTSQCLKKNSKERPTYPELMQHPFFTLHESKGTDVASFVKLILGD
# Sequence of Aurora kinase B (Homo sapiens) (Q96GD4 whole entry, the tested form may be a part): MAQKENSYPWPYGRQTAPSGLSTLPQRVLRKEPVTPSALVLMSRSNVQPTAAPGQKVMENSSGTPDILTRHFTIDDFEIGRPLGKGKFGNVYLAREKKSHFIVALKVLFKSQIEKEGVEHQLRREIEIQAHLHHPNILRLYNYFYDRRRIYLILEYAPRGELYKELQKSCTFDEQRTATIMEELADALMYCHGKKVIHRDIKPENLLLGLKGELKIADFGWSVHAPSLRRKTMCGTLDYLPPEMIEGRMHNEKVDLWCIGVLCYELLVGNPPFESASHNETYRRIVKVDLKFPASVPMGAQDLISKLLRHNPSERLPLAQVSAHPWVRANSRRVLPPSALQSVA
smiles,measurement,setting,value
COc1cc(OC)c(Cl)c(N2Cc3cnc(Nc4ccc(F)cc4)nc3N(C3CCN(C(=O)/C=C/CN(C)C)CC3)C2=O)c1Cl,Activity,[1],100%
same,Activity,[2],95%
same,Activity,[3],100%
same,Activity,[4],92%
same,"activity at 0.5 h, 1 µM",[5],62%
same,Activity,[6],88%
same,Activity,[7],92%
same,Activity,[8],90%
same,Activity,[9],87%
same,"activity at 0.5 h, 1 µM",[10],1.5%
same,Activity,[11],98%
same,Activity,[12],87%
same,IC50,[13],0.99 nM
same,Activity,[14],19%
same,Activity,[15],95%
same,Activity,[16],98%
same,Activity,[17],99%
same,Activity,[18],100%
same,Activity,[19],100%
same,Activity,[20],90%
same,Activity,[21],78%
same,Activity,[22],99%
